# Bioassay records (PubChem)
# The list is not random: actives were taken first. Their share in the collection is about 1.1%.
# Keap1-Nrf2 PPI – inhibitors of human Keap1-Nrf2 protein-protein interaction; Q14145; Keap1 Kelch-Nrf2 peptide fluorescence polarization, 1536-well; inhibition, % at 9.4 µM; 0.15% of 340,000 active; AID 504523; in the data active = inhibition above about 12%;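 also: human Keap1 Kelch domain with fluorescein labeled Nrf2 9mer peptide probe; higher means more block of Keap1 binding to Nrf2 peptide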
# Target sequence (Q14145 whole entry, looked up, the tested form may be a part): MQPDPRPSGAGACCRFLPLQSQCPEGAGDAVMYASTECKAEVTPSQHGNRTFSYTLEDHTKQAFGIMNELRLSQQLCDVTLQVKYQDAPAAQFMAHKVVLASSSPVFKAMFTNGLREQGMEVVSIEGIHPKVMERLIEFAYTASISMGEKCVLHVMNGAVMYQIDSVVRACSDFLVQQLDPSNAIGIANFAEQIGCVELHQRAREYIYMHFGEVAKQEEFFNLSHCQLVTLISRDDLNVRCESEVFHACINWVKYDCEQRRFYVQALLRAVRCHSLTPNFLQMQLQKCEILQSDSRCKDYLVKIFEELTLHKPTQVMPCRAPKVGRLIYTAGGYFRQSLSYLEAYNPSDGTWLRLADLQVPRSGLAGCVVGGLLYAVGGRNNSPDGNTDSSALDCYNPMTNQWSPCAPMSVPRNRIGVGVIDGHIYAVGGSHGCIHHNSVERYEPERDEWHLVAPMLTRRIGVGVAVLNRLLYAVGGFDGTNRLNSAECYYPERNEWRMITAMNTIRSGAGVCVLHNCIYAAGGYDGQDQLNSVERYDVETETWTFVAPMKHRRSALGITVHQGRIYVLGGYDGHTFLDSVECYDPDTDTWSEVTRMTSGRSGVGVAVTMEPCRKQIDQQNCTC
# CAL PDZ FP-1 – blocks peptide binding to the human CAL PDZ domain. purified CAL PDZ, TMR-peptide fluorescence polarization, 1 h. inhibition, % at 24.9 µM. 0.92% of 300,000 active;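 active = mean inhibition of at least 30% with at least half of replicates also reaching 30%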
# miR-122 sensor – inhibitors of miR-122 in Huh7 cells | Huh7 miR-122 Renilla luciferase sensor, 48 h; neutral wells = 0, positive control = 100 | activation (reporter increase), % at 12.5 µM | 0.3% of 340,000 active | AID 602342;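 active = mean replicate activation score at least 90 and every replicate individually at or above 90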;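 also: higher luciferase means less miR-122 activity so hits act as miR-122 inhibitors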
# CAL PDZ FP-2 – inhibitors of human CAL PDZ peptide binding; Q9HD26; inhibition, % at 20 µM; purified CAL PDZ, TMR-peptide fluorescence polarization, 1 h; 0.02% of 330,000 active;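 active = highest replicate inhibition of at least 40%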
#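 System: purified tagged CAL PDZ domain construct (CerCALP). Schedule: 1 h incubation at room temperature before polarization reading. Medium: 25 mM sodium phosphate pH 7.4, 150 mM NaCl, TCEP, IgG, Thesit. Read-out: percent inhibition from loss of millipolarization. Measured by: FP readout, S and P plane fluorescence. Probe or stimulus: fluorescent TMR peptide probe.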
# LANA DNA inh – inhibitors of KSHV LANA C-terminal domain DNA binding | MBP-C-LANA/FAM-LBS DNA binding, fluorescence polarization | inhibition, % at 9 µM | 0.078% of 340,000 active | AID 504423;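 active = highest replicate inhibition at or above 60% at 9 µM, even if other replicates fall short; inactive = all replicates below 60% inhibition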
# A number is an active result; . = inactive; ? = inconclusive; / = no result given; [ ] = remark or other dose.
SMILES,Keap1-Nrf2 PPI,CAL PDZ FP-1,miR-122 sensor,CAL PDZ FP-2,LANA DNA inh
CCN1CCN(C(=S)Nc2ccsc2C(=O)OC)CC1,.,.,.,.,.
CC(C)NC(=O)N(C)C[C@@H]1Oc2cc(C#C[C@H](C)O)ccc2S(=O)(=O)N([C@H](C)CO)C[C@H]1C,/,/,.,/,/
NC(=O)NCC(=O)N1CCC(C(O)(c2ccccc2)c2ccccc2)CC1,.,79,.,.,.
CCN(CC)S(=O)(=O)c1ccc(NC(=S)NC(=O)CC(C)C)cc1,.,112,/,.,.
COc1cccc(NC(=O)N[C@H]2CC[C@@H](CC(=O)NCc3ccncn3)O[C@H]2CO)c1,/,/,.,/,/
C[C@H]1CN([C@@H](C)CO)C(=O)c2cccc(NC(=O)Nc3ccccc3)c2O[C@@H]1CN(C)Cc1ccc(C(=O)Nc2ccccc2N)cc1,/,/,153[16.7 µM],/,/
O=C(O)CSc1cc(NS(=O)(=O)c2ccc(Br)cc2)c2ccccc2c1O,.,.,.,42,.
O=S(=O)(Nc1cc(Sc2ncn[nH]2)c(O)c2ccccc12)c1ccccc1,.,.,.,.,.
Cn1c(Cc2ccccc2)n[nH]c1=S,.,.,/,.,.
Cc1ccc(-c2nnc(SCC(N)=O)n2C)cc1,.,.,.,.,.
CN(C(=O)COC(=O)c1ccc(F)c(S(=O)(=O)N2CCOCC2)c1)C1CCS(=O)(=O)C1 (configuration not stated),.,.,.,.,.
C[C@H]1CN([C@@H](C)CO)C(=O)c2cc(NS(=O)(=O)c3cccs3)ccc2O[C@@H]1CN(C)Cc1ccc(Cl)c(Cl)c1,/,/,.,/,/
NS(=O)(=O)c1ccc(CCNC(=O)COC(=O)Cc2ccc([N+](=O)[O-])cc2)cc1,.,34,.,.,.
CCNC(=O)C[C@H]1C=C[C@@H](NS(=O)(=O)c2ccc(F)cc2)[C@H](CO)O1,/,/,.,/,/
Cc1cc2nc(/C(C#N)=C/c3ccncc3)[nH]c2cc1C,.,107.1,.,.,.
O=C(NCc1ccc2c(c1)OCO2)c1nc(Cn2cc(Br)cn2)no1,.,36.7,/,.,.
CCc1ccc(Oc2ncnc(N)c2[N+](=O)[O-])cc1,.,66.7,/,.,.
Cc1ccc(CN2C(=O)c3ccccc3NC2c2ccccn2)cc1 (configuration not stated),.,57.6,/,.,.
O=C(Nc1ccccc1)Nc1ccc2c(c1)[C@@H]1C[C@H](CC(=O)N3CCCCC3)O[C@H](CO)[C@@H]1O2,/,/,.,/,/
CCc1nnc(NC(=O)c2cc(C)nc3ccccc23)s1,.,64.9,.,.,.
O=C(Oc1coc(CSc2ncccn2)cc1=O)c1ccccc1[N+](=O)[O-],.,81.7,/,.,.
C[C@@H]1CN([C@@H](C)CO)C(=O)Cc2cc(NC(=O)Nc3ccccc3)ccc2O[C@@H]1CN(C)C(=O)Nc1ccc(F)cc1,/,/,.,/,/
C[C@@H]1CN([C@@H](C)CO)C(=O)c2cc(NS(=O)(=O)c3cccs3)ccc2O[C@@H](C)CCCCO[C@H]1CN(C)CC1CCCCC1,/,/,.,/,/
COc1ccc(NC(=O)N(C)C[C@@H]2Oc3c(NC(=O)c4ccc(-c5nccs5)cc4)cccc3C(=O)N([C@@H](C)CO)C[C@H]2C)cc1,/,/,.,/,/
c1ccc(-n2nnnc2NCCc2c[nH]c3ccccc23)cc1,.,.,.,/,.
SMILES,Keap1-Nrf2 PPI,CAL PDZ FP-1,miR-122 sensor,CAL PDZ FP-2,LANA DNA inh
COc1cc(C2C3=C(COC3=O)OC(C)(C)Oc3cc4c(cc32)OCO4)cc(OC)c1OC (configuration not stated),.,.,114,.,.
C[C@@H]1CN([C@@H](C)CO)C(=O)c2cc(C#Cc3cccnc3)cnc2O[C@H]1CN(C)C,/,/,.,/,/
Cc1cccc(NC(=O)CSc2nc(=O)n(CCCN3CCOCC3)c3c2CCCC3)c1,.,47.8,.,.,.
COC(=O)c1sccc1NC(=O)Nc1ccc(F)cc1,.,/,/,.,.
O=C(Nc1nc2n(n1)C(c1ccc(F)cc1)CC(c1ccccc1)N2)c1ccco1 (configuration not stated),.,38.1,/,.,.
COc1ccc(CCN2CC(O)=C(c3nc(C)cs3)C2=N)cc1OC,.,/,130,.,.
CC(=O)c1ccc(NC(=S)N(CCCN(C)C)Cc2ccccc2)cc1,.,57.7,.,.,.
O=C(O)Cn1c(-c2ccccc2)nc2ccccc21,.,.,.,/,.
C=CCc1ccc(OCCCCN2CC(C)OC(C)C2)c(OC)c1 (configuration not stated),.,58.4,.,.,.
O=C(NCC1CCCO1)c1ccc2c(=O)n(Cc3ccco3)c(SCC(=O)N3CCCC3)nc2c1 (configuration not stated),.,79,/,/,.
CN1C(=O)c2cc(NC(=O)Cc3cccs3)ccc2OC[C@@H]2O[C@H](CC(=O)NCC3CCCCC3)CC[C@H]21,/,/,.,/,/
O=C(CSc1nc2nn(-c3ccccc3)c(=O)c-2c2n1CCCCC2)Nc1ccc(OC(F)F)cc1,.,127,.,.,.
COc1ccc(-n2nc3c(c2NC(=O)c2ccco2)CS(=O)(=O)C3)cc1,.,76,.,.,.
COc1cccc(NS(=O)(=O)c2cc(C)ccc2OC)c1,.,/,?,.,.
C[C@@H]1CN([C@@H](C)CO)C(=O)c2cccc(NC(=O)c3cnccn3)c2O[C@@H]1CN(C)Cc1ccc(C(=O)Nc2ccccc2N)cc1,/,/,129[16.7 µM],/,/
COc1cc(C2CC(=O)C3=C(C2)Nc2ncnn2C3c2cccs2)cc(OC)c1OC (configuration not stated),/,/,.,/,/
C[N+](C)(C)CCCN(Cc1ccc2c(c1)OCO2)C(=O)NC1CCCCC1,.,41,/,.,.
NS(=O)(=O)c1ccc(CNC(=S)NCc2ccc(F)cc2)cc1,.,39,.,.,.
C[C@@H]1CCCCO[C@H](CN(C)S(=O)(=O)c2ccccc2)[C@H](C)CN([C@@H](C)CO)C(=O)c2cc(NS(=O)(=O)c3ccccc3)ccc2O1,/,/,.,/,/
COc1ccc(C)cc1S(=O)(=O)Nc1cccc(SC)c1,.,.,166,.,.
C[C@H](CO)N1C[C@H](C)[C@@H](CN(C)Cc2ccc3c(c2)OCO3)Oc2ccc(NS(C)(=O)=O)cc2CC1=O,/,/,.,/,/
CCCNC(=O)N1C[C@H](O)COC[C@H]2O[C@H](CC(=O)N[C@@H]3CCN(Cc4ccccc4)C3)CC[C@@H]21,/,/,.,/,/
O=[N+]([O-])c1cc(S(=O)(=O)N2CCOCC2)ccc1OCc1cccc(Cl)c1,.,.,/,.,.
CC(=O)Nc1nc2n(n1)C(c1ccccc1)C=C(c1ccccc1)N2 (configuration not stated),.,.,.,.,.
COc1ccc(OC)c(-c2csc(N(Cc3ccco3)C(=O)c3cccs3)n2)c1,.,.,.,.,.
CCSc1nnc(NC(=O)CCNC(=O)c2ccccc2Cl)s1,.,115,.,.,.
COc1cc(/C=N/Nc2nc(C)cc(C)n2)cc(OC)c1OC,.,75,.,.,.
